High-throughput results: PubChem BioAssay, several laboratories
PREPL inhibitor: inhibitors of human prolyl oligopeptidase-like enzyme PREPL; Q4J6C6; recombinant PREPL, fluorescence polarization activity-based probe; actives 0.68% (n = 320,000); AID 2751; inhibition, % at 5.96 µM; in the data active = inhibition above about 43%;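 note: 0% = enzyme with DMSO and 100% = wells lacking enzyme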
Target sequence (Q4J6C6 whole entry, looked up): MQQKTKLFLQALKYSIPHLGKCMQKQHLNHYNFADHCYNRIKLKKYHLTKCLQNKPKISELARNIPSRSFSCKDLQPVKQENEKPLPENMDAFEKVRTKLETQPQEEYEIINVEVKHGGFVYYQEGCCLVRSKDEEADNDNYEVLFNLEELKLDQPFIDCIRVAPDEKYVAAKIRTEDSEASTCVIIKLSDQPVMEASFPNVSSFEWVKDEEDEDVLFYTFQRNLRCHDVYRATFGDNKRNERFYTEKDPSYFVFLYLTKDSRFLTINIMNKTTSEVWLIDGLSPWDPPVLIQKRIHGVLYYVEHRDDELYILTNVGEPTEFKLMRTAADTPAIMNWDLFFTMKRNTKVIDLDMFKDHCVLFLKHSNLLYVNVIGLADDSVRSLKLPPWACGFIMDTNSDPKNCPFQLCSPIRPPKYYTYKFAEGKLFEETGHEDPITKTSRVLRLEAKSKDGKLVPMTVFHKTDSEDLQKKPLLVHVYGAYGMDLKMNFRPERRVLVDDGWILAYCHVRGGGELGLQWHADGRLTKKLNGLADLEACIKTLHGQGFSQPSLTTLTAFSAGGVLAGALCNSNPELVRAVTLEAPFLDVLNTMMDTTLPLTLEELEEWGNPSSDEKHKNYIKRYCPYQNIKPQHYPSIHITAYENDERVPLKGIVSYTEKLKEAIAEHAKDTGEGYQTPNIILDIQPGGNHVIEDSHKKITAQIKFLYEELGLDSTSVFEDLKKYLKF
hiPSC survival: hiPSC single-cell survival enhancement; survival enhancement, % at 20 µM; ATPlite luminescence; 100% = ROCK inhibitor wells, 0% = DMSO; actives 0.044% (n = 360,000); in the data active = survival enhancement above about 18%;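 note: cells exposed to compounds for 16 hours before the ATP read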
SKN-1 block: C. elegans SKN-1 inhibition; inhibition, % at 21.8 µM; C. elegans VP596 Pgst-4::GFP/RFP ratio, acrylamide-induced, 24 h; actives 0.49% (n = 360,000);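 active = interference check ratio from 0.5 to 1.5 plus GFP to RFP signal ratio inhibition reaching or exceeding a fixed threshold, cut at about 30% in these data, passing the limit was not always enough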
eLon inh: inhibits E. coli Lon protease; P0A9M0; purified E. coli Lon protease, fluorescence polarization; inhibition, % at 7.94 µM; actives 0.42% (n = 360,000); in the data active = inhibition above about 13%, passing the limit was not always enough;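 note: 0% = enzyme with probe and DMSO and 100% = no enzyme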
MT1-MMP act inh: MT1-MMP (human) activation inhibition | GFP/RFP ratio change, % at 20 µM | actives 0.061% (n = 360,000) | HT1080 RFP-PRO-GFP cells, GFP/RFP ratio fluorescence, overnight; percent of plate control window, DMSO zero | P50281 | AID 651647;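 active = GFP/RFP ratio change of at least 30% with cell ATP level not reduced by more than half and red fluorescence within 50% of control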
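Assay system: RFP-PRO-GFP reporter HT1080 cells; read-out basis: GFP/RFP fluorescence ratio; benchmarks: DMSO wells and RFP-L50D-GFP cells; doses: 20 µM single dose, 1% DMSO; schedule: overnight cell settling, then overnight compound exposure, 37 °C, 5% CO2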
Tb MetRS inh: blocks T. brucei methionyl-tRNA synthetase activity | purified T. brucei MetRS, ATP depletion, Kinase-Glo luminescence | inhibition, % at 11.9 µM | actives 0.4% (n = 360,000);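 active = inhibition above a per-plate cutoff of the control wells' mean inhibition plus 3 SD, cut at about 5.5% in these data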;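 note: 0% = DMSO wells median and 100% = median of wells with control inhibitor compound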
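Material: T. brucei methionyl-tRNA synthetase, purified; reagent: substrates ATP, L-methionine and bulk Escherichia coli tRNA; dosing: 11.9 µM single point; timing: 15 min plus 2 h at 25 °C; detection: luminescence of leftover ATP; evaluation: % inhibition; control set: DMSO-only wells as low control; replicates: singlicate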
Starred values were filed as active, the others as inactive; i = inactive; x = no result given. The list is not random: actives were taken first. Their share in the collection is about 1.8%.

SMILES | PREPL inhibitor | hiPSC survival | SKN-1 block | eLon inh | MT1-MMP act inh | Tb MetRS inh
c1ccc(CCNc2nc(-c3ccccn3)cs2)cc1 | 37.7 | 1.4 | 8.1 | -3.1 | 5.8 | 1.5
CCOc1ccc(N(CC(=O)N2CCCCCC2)S(=O)(=O)c2ccc(C)cc2)cc1 | 12.8 | -0.3 | -13.1 | 1.4 | -6.3 | 0.0
C[C@@H]1C=C[C@](Cc2ccccc2)(C(=O)NCC2CC2)N1C(=O)c1ccccc1 | 7.0 | 1.8 | 35.5* | -5.3 | 1.9 | -0.4
CSc1ccccc1NC(=O)c1cccs1 | 17.0 | -1.5 | -15.4 | -2.0 | 1.2 | -1.5
Cc1cccc(C)c1-n1nnnc1C1(C)CCC(=O)N1CC1CCCCC1 (centres undefined) | x | -0.3 | -2.0 | -1.6 | 0.7 | -1.6
C/C(C=O)=C/c1ccccc1 | 6.6 | -1.5 | -14.1 | -4.9 | 1.2 | -0.7
Cc1ccc2nc(Nc3nc(CSc4nnnn4-c4ccccc4)cc(=O)[nH]3)nc(C)c2c1 | -9.9 | 1.0 | 35.3* | 6.9 | -1.1 | -0.5
COc1cccc(NC(=O)NNC(=O)c2ccc3c(c2)NC(=O)C(C)(C)O3)c1 | 8.7 | 0.1 | 39.6* | -9.6 | 2.7 | -0.5
c1ccc(CCNc2nc(-c3cccnc3)cs2)cc1 | 48.7* | 1.1 | 2.9 | -1.8 | 1.9 | -0.4
CC(C)Sc1nc(N)nc(-c2cccs2)c1C#N | -8.1 | -0.7 | 39.6* | 11.2 | -6.0 | -0.5
Cc1[nH]c2ccccc2c1CCNC(=O)c1c(N)no[n+]1[O-] | -1.3 | 0.0 | -2.8 | -2.8 | -3.2 | 0.6
COC(=O)Cc1cc(=O)[nH]c(/N=C(\N)Nc2ccc(C(C)C)cc2)n1 | 9.1 | -0.4 | -10.6 | 2.4 | -0.6 | 0.7
Cn1c(-c2ccc(CN3CCCCC3)o2)nc2ccccc21 | 7.9 | -1.8 | 36.0* | -9.7 | -1.2 | -0.2
Clc1ccc(CSc2nccn2Cc2ccccc2)cc1 | -24.8 | -1.5 | 37.8* | -3.0 | -7.1 | 0.2
COc1ccc(C(=O)Nc2ccc(N3CCOCC3)cc2)cc1S(=O)(=O)N1CCOCC1 | x | -0.4 | 8.9 | 1.6 | 3.3 | -0.1
COc1ccc2c(c1)CC[C@@H]1[C@@H]2CC[C@]2(C)[C@@H](C(=O)O)C[C@@H]12 | 0.4 | 0.2 | -16.8 | -9.9 | 2.3 | -0.1
COc1c(C)cc(C(O)c2ncc(-c3ccccc3)[nH]2)cc1C (centres undefined) | x | 0.6 | 7.7 | -4.0 | 6.0 | -0.3
FC(F)(F)C1=CC(c2ccc(Cl)cc2)=NCCN1 | 6.5 | -4.2 | 36.1* | -8.2 | 2.5 | -1.5
CCCN1C(=O)/C(=C/c2ccc(N3CCCC3)c(C)c2)NC1=S | -0.1 | -0.2 | 45.9* | i | -279.2 | -0.6
N#CCc1nn2c(-c3ccccc3)ccnc2c1C#N | 6.2 | -0.6 | 43.2* | -4.6 | 1.7 | 1.0
Cc1cc2cc(CNC(=O)Nc3ccccc3)ccc2n1C | 11.1 | 2.5 | 38.5* | 40.8 | 40.7 | -1.5
CN(Cc1ccccc1)c1oc(-c2ccco2)nc1C#N | -3.1 | -0.9 | 1.3 | -4.6 | -0.5 | -0.1
COc1cc(CN2CCN(Cc3c[nH]c4ccccc34)CC2CCO)cc(OC)c1 (centres undefined) | x | 1.7 | -5.5 | 12.7 | 1.0 | 0.3
CC(=O)Nc1ccc2c(c1)Cc1c-2cc(Br)c(N)c1Br | x | 4.4 | 37.3* | -10.7 | 4.1 | -0.1
O=C(O)CCc1ccc(-c2ccccc2)n1NC(=O)c1ccco1 | 24.2 | -0.2 | 39.2* | -3.1 | 1.9 | -0.7
SMILES | PREPL inhibitor | hiPSC survival | SKN-1 block | eLon inh | MT1-MMP act inh | Tb MetRS inh
CCOc1ccc(-c2nc(N)ncc2Oc2ccccc2Br)c(O)c1 | 11.3 | 1.0 | 22.9 | 3.2 | -11.3 | -0.3
CC(C)C[C@@H](CN)NC(=O)c1nc[nH]c1C(=O)N[C@@H](Cc1c[nH]c2ccccc12)C(=O)CNC[C@H](C)NC(=O)c1nc[nH]c1C(=O)N[C@@H](CC(=O)O)C(=O)O | x | 5.5 | -4.1 | -4.6 | 3.0 | 0.5
COc1nc(-c2ccccc2)nnc1-c1ccccc1 | x | -2.3 | 51.7* | -8.8 | -2.7 | -0.9
O=C(NC1CCCCCC1)C1CCN(S(=O)(=O)c2cnc[nH]2)CC1 | 6.2 | -0.4 | -8.6 | 5.9 | -1.5 | -0.7
COc1cc([N+](=O)[O-])ccc1NC(=O)CCCOc1cccc(C)c1C | 18.3 | -0.9 | -2.5 | 0.6 | 1.3 | -0.8
CSc1nc(-c2ccco2)nn1C(=O)c1ccc(C)cc1 | 12.4 | 0.4 | 36.1* | 0.9 | 0.4 | 0.1
COc1ccc(N2CCN(C(=O)COC(=O)c3ccccc3OCc3ccc(F)cc3)CC2)cc1 | 15.3 | -0.3 | 18.4 | -5.5 | 0.4 | -0.3
CCn1c(CNS(=O)(=O)c2ccc(Br)cc2)n[nH]c1=S | -2.6 | -0.4 | 14.3 | -0.6 | 4.3 | -0.3
CC(C)OC(=O)CN1CCN(C2c3ccccc3-c3ccccc32)CC1 | -9.9 | -1.2 | 38.2* | 5.2 | 6.2 | -0.6
c1ccc(-c2cncnc2)nc1 | 8.5 | -1.7 | 10.4 | -5.6 | 3.5 | -0.1
Cc1ccc(-c2nc(-c3ccncc3)no2)cc1 | x | -0.5 | 42.5* | -18.2 | 2.0 | -0.4
CSc1nc(C=Nc2ccccc2Cl)c(O)n1Cc1cccc(Cl)c1 | -1.5 | 1.9 | -6.6 | -3.6 | -0.4 | -0.5
COC(=O)CN1C(=S)N(c2ccc(F)cc2)C(=O)C1CC(=O)Nc1ccc(F)cc1 (centres undefined) | 2.5 | 1.3 | -16.1 | 7.1 | 8.1 | 0.7
Cc1ccc(/C=C/c2ccc3cccc(O)c3n2)s1 | -1.6 | -0.1 | 34.7* | -14.4 | 5.9 | -1.3
Cc1cc2cc(CNC(=O)C3CC3)ccc2n1C | 6.0 | 1.3 | 39.9* | -0.9 | 23.5 | -0.6
c1ccc2sc(-c3ccncc3)nc2c1 | -12.8 | -0.7 | 38.6* | -4.5 | 1.5 | 0.2
C=C(C)[C@@H]1C2=CC(C(=O)OC)=C(C[C@H](C(=C)C)[C@H]3O[C@H]3C3=C[C@H]1OC3=O)O2 | x | -4.4 | 18.1 | -0.5 | 0.8 | -0.1
CC(=O)N(/N=C1\Sc2ccccc2C1=O)c1ccccc1C | -23.3 | -1.2 | 39.6* | -23.7 | -23.0 | -0.2
Cc1ccc(CNc2nc3ccccc3n2C)o1 | -7.0 | 0.9 | -7.1 | 0.1 | -0.8 | 0.5
O=C(/C=C/c1cccs1)c1ccc(NC(=O)c2cccc(Br)c2)cc1 | 3.3 | -4.7 | 21.9 | -1.1 | -3.9 | -0.6
CCN1/C(=C(\O)c2ccccc2)C(=O)c2ccccc2S1(=O)=O | 0.4 | -0.2 | 44.1* | 1.7 | -8.8 | -0.3
CN(C)c1cccc(CNC(=O)c2csc([C@H]3C[C@H](O)[C@@H](CO)O3)n2)c1 | x | 0.6 | 18.7 | 1.4 | -2.4 | -0.2
C=CCN1C(=O)C(Cc2ccc(OC)cc2)S/C1=N/N=C/c1ccco1 (centres undefined) | -0.2 | 1.0 | 0.8 | -5.9 | 4.9 | -0.9
